Measured values published in paper PMC6889762 (Toxicology Reports, 2019).

Legend:
[1] = Fe3+-TPTZ reducing ability; conditions: for Fe^3+-TPTZ reducing (absorbance): 20 μg/mL, absorbance at 593 nm
[2] = ABTS radical cation scavenging
Procedure, shortened: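 Radical cation generated from 2.0 mM ABTS in deionized water with 2.3 mM K2S2O8, then diluted with pH 7.4 buffer to absorbance 0.750 ± 0.025. Test compound (10−30 μg/mL) mixed with the radical solution; residual absorbance read at 734 nm. Scavenging % = (1 − As/Ac) × 100. IC50 was taken from a plot of % against concentration. Triplicate runs, mean ± SD.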

Ferrous ion = experiment: Ferrous ion
Procedure, shortened: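 FeCl2 (0.6 mM stock) added to the test compound solution; iron complex formation measured spectrophotometrically at 522 nm. Chelated Fe2+ % = (1 − As/Ac) × 100, where Ac is the control absorbance. IC50 came from a plot of % against concentration. Triplicate, mean ± SD.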

[3] = Superoxide anion radical scavenging
Procedure, shortened: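 Superoxide generated in a methionine–riboflavin system under illumination and detected by NBT reduction at 560 nm. Scavenging % = (1 − As/Ac) × 100 against a compound-free control. IC50 was estimated from a plot of % against test compound concentration. Triplicate, mean ± SD.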

Fe3+ reducing ability = conditions: for Fe^3+ reducing (absorbance): 20 μg/mL, absorbance at 700 nm
[4] = DMPD radical cation scavenging
Procedure, shortened: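 DMPD solution (0.1 M stock) added to 0.1 M acetate buffer, pH 5.3, containing the test compound (10−30 μg/mL). FeCl3 (50 mM stock) was then added and absorbance measured at 505 nm. Scavenging % = (1 − As/Ac) × 100. IC50 was read from a plot of % against concentration. Triplicate, mean ± SD.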

Cu2+ reducing ability = conditions: for Cu^2+ reducing (absorbance): 20 μg/mL, absorbance at 450 nm; for Cu^2+ ions reducing ability (absorbance): running text: at 30 μg/mL concentration, 450 nm
Procedure, shortened: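 CUPRAC assay: CuCl2 (10 mM stock), neocuproine (7.5 mM stock) and 1.0 M acetate buffer were added to the test compound (10−30 μg/mL). The mixture was made up with deionized water, tubes were closed and left at room temperature, and absorbance was read at 450 nm. Higher absorbance means greater reducing ability. Triplicate runs, mean ± SD.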

DPPH radical scavenging = experiment: DPPH radical scavenging
Procedure, shortened: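 Ethanolic DPPH (0.1 mM stock) added to the test compound in ethanol (10−30 μg/mL). Incubated 30 min in the dark, absorbance read at 517 nm. Scavenging % = (1 − As/Ac) × 100. IC50 was obtained by plotting % against concentration. Triplicate analyses, mean ± SD.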

[5] = target: butyrylcholinesterase (BChE) (Equus caballus, UniProt P81908); experiment: biochemical; parameters: species or system equine
butyrylcholinesterase (BChE), sequence (P81908 whole entry): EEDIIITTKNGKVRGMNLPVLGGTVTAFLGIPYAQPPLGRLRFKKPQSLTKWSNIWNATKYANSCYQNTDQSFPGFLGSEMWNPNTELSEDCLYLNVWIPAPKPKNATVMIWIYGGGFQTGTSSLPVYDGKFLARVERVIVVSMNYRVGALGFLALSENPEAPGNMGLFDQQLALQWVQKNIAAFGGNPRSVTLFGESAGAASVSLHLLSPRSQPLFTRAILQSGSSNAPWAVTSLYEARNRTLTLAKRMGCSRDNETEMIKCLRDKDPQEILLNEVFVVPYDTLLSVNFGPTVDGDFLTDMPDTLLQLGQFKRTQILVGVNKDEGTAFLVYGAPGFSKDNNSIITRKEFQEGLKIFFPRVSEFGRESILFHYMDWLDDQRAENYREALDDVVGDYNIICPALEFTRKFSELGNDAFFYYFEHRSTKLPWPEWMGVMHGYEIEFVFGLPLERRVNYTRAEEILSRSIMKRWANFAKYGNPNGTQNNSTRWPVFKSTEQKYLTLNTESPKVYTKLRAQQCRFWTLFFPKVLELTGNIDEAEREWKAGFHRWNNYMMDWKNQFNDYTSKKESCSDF

[6] = target: acetylcholinesterase (AChE) (Electrophorus electricus, UniProt O42275); experiment: AChE inhibition; format: biochemical, Electric eel
acetylcholinesterase (AChE), sequence (O42275 24-633): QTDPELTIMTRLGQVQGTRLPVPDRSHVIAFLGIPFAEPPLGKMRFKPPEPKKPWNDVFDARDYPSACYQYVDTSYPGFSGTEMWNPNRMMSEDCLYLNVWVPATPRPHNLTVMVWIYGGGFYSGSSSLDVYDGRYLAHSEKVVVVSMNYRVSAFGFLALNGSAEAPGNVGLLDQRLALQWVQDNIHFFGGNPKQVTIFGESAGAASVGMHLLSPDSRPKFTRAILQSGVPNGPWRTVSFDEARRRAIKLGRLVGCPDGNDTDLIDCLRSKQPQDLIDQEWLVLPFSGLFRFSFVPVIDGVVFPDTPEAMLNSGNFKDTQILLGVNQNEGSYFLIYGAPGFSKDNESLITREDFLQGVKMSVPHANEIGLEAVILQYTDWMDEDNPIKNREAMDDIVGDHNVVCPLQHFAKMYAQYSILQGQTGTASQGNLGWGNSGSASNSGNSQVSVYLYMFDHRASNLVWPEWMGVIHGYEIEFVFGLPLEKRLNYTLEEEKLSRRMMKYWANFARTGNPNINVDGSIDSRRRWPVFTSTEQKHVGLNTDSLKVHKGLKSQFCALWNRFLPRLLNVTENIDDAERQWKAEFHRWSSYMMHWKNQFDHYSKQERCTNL

Structure (SMILES) | Fe^3+-TPTZ reducing (absorbance) [1] | ABTS^•+ scavenging IC50 [2] [µg/mL] | Metal chelating (Fe^2+) IC50 (Ferrous ion) [µg/mL] | O2^•− scavenging IC50 [3] [µg/mL] | Fe^3+ reducing (absorbance) (Fe3+ reducing ability) | DMPD^•+ scavenging IC50 [4] [µg/mL] | Cu^2+ reducing (absorbance) (Cu2+ reducing ability) | Cu^2+ ions reducing ability (absorbance) (Cu2+ reducing ability) | DPPH· scavenging IC50 (DPPH radical scavenging) [µg/mL] | IC50 [5] [nM] | FRAP effects (absorbance) ([1]; concentration not given, 593 nm) | IC50 [6] [nM] | Ki [6] [nM] | Fe^3+ reducing ability (absorbance) (Fe3+ reducing ability; concentration not given, 700 nm) | DMPD^•+ scavenging activity [4]
Cc1c(C)c2c(c(C)c1O)CCC(C)(C(=O)O)O2 (stereo not drawn) [Trolox, trolox] | 1.973 | 4.30 | 8.05 | 30.13 | 1.148 | 22.35 | 0.825 | 0.825 | 8.01 |  |  |  |  |  | 
CC(=O)c1c(O)c(C)c(O)c2c1OC1=CC(=O)C(C(C)=O)C(=O)C12C (stereo not drawn) [Usnic acid] | 1.293 | 10.41 | 18.68 | 20.38 | 0.278 | 33.00 | 0.277 | 0.277 | 49.50 | 3.4 | 1.293 | 1.27 | 0.239 | 0.278 | 
Cc1c(C)c2c(c(C)c1O)CC[C@@](C)(CCC[C@H](C)CCC[C@H](C)CCCC(C)C)O2 [α-Tocopherol, α-tocopherol] | 1.473 | 5.02 | 27.72 | 21.01 | 0.802 |  | 0.564 | 0.564 | 9.76 |  |  |  |  |  | did not demonstrate scavenging activity
O=C(O)CN(CCN(CC(=O)O)CC(=O)O)CC(=O)O [EDTA] |  |  | 6.24 |  |  |  |  |  |  |  |  |  |  |  | 
